Test results as given in ChEMBL document CHEMBL1137729, “Synthesis, evaluation and 3D QSAR analysis of novel estradiol-RGD octapeptide conjugates with oral anti-osteoporosis activity” (Eur J Med Chem, 2009).
One block for each compound: values may come before it. The source made the active and inactive calls. The calls are words filed in the database; no cut-off is given here. Residues, ends and D or L forms follow the SMILES beside them. *: point of attachment. Succinyl(O17-estradiol) = C[C@]12CC[C@@H]3c4ccc(O)cc4CC[C@H]3[C@@H]1CC[C@@H]2OC(=O)CCC(=O)*

Key:
Mus musculus [1] = species on record: Mus musculus; test: Inhibition of ADP-induced platelet aggregation in osteoporotic female mouse by ex vivo platelet aggregation assay; assay type: functional, organism-based
Mus musculus [2] = species on record: Mus musculus; test: Inhibition of PAF-induced platelet aggregation in osteoporotic female mouse by ex vivo platelet aggregation assay; assay type: functional, organism-based
Mus musculus [3] = test: Antiosteoporosis activity in osteoporotic female mouse at 4 umol/kg, po; assay type: functional, organism-based
[4] = Stability in presence of pepsin at 37 degC after 4 hrs; assay type: ADME; settings: isolated protein
Mus musculus [5] = test: Antiosteoporosis activity in ovariectomized ICR mouse assessed as calcium level in serum at 110.3 nmol/kg, po treated for 4 weeks measured after 1 day of last treatment by o-methyl-phenolphthalein method; assay type: functional
Procedure, shortened: (§1)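 Ovariectomized female mice dosed orally with 110.3 nmol/kg in 0.5% carboxymethylcellulose once daily for 4 weeks, starting day 5 after surgery. Blood taken from the orbit the day after the last dose, stood 30 min, centrifuged 3000g for 20 min, serum stored at −20 °C. Calcium read by o-methylphenolphthalein complexone; phosphorus by molybdenum blue.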

Mus musculus [6] = test: Antiosteoporosis activity in ovariectomized ICR mouse assessed as phosphorous level in serum at 110.3 nmol/kg, po treated for 4 weeks measured after 1 day of last treatment by molybdenum blue method; assay type: functional; procedure, shortened: as §1
Mus musculus [7] = test: Antiosteoporosis activity in ovariectomized ICR mouse assessed as weight of dry femur at 110.3 nmol/kg, po treated for 4 weeks measured after 1 day of last treatment; assay type: functional
Procedure, shortened: (§2)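 Left femur taken the day after the last dose, cleaned of muscle, length measured, defatted in chloroform–methanol (2:1, 2×3 h), dried 120 °C 6 h and weighed, ashed 800 °C 8 h and weighed. Mineral content = ash/dry weight; femur ash dissolved in 6 N HCl, diluted, calcium by o-methylphenolphthalein complexone. n = 12.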

Mus musculus [8] = test: Antiosteoporosis activity in ovariectomized ICR mouse assessed as weight of femur ash at 110.3 nmol/kg, po treated for 4 weeks measured after 1 day of last treatment; assay type: functional
Procedure, shortened: as §2, with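 “Female mice, ovariectomized (sham: laparotomy only); from day 5 post-surgery dosed orally once daily with 110.3 nmol/kg in 0.2 ml 0.5% carboxymethylcellulose for 4 weeks (vehicle to OVX/sham). Left” for “Left”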

Mus musculus [9] = test: Antiosteoporosis activity in ovariectomized ICR mouse assessed as length of femur at 110.3 nmol/kg, po treated for 4 weeks measured after 1 day of last treatment; assay type: functional
Procedure, shortened: as §2, with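 “Female mice, ovariectomized (sham: laparotomy only); from day 5 post-surgery dosed orally once daily with 110.3 nmol/kg in 0.2 ml 0.5% carboxymethylcellulose for 4 weeks (vehicle to OVX/sham). Left” for “Left”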

Mus musculus [10] = test: Antiosteoporosis activity in ovariectomized ICR mouse assessed as calcium content in femur at 110.3 nmol/kg, po treated for 4 weeks measured after 1 day of last treatment by o-methyl-phenolphthalein; assay type: functional
Procedure, shortened: as §2, with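 “Female mice, ovariectomized (sham: laparotomy only); from day 5 post-surgery dosed orally once daily with 110.3 nmol/kg in 0.2 ml 0.5% carboxymethylcellulose for 4 weeks (vehicle to OVX/sham). Left” for “Left”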

Mus musculus [11] = test: Antiosteoporosis activity in ovariectomized ICR mouse assessed as phosphorous content in femur at 110.3 nmol/kg, po treated for 4 weeks measured after 1 day of last treatment by molybdenum blue method; assay type: functional
Mus musculus [12] = test: Antiosteoporosis activity in ovariectomized ICR mouse assessed as mineral content in femur at 110.3 nmol/kg, po treated for 4 weeks measured after 1 day of last treatment; assay type: functional
Procedure, shortened: as §2, with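 “Female mice, ovariectomized (sham: laparotomy only); from day 5 post-surgery dosed orally once daily with 110.3 nmol/kg in 0.2 ml 0.5% carboxymethylcellulose for 4 weeks (vehicle to OVX/sham). Left” for “Left”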

Mus musculus [13] = test: Toxicity in ovariectomized ICR mouse assessed as spleen weight at 110.3 nmol/kg, po treated for 4 weeks measured after 1 day of last treatment; assay type: organism-based; settings: in vivo, 24 h
Procedure, shortened: (§3)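 OVX mice dosed orally once daily with 110.3 nmol/kg in 0.5% carboxymethylcellulose for 4 weeks. The day after the last dose, mice were anesthetized with pentobarbital (40.0 mg/kg ip) and killed; uteri, lungs, livers and spleens were removed and weighed directly and their morphology noted.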

Mus musculus [14] = test: Toxicity in ovariectomized ICR mouse assessed as lung weight at 110.3 nmol/kg, po treated for 4 weeks measured after 1 day of last treatment; assay type: organism-based; settings: in vivo, 24 h; procedure, shortened: as §3
Mus musculus [15] = test: Toxicity in ovariectomized ICR mouse assessed as kidney weight at 110.3 nmol/kg, po treated for 4 weeks measured after 1 day of last treatment; assay type: organism-based; settings: in vivo, 24 h
Mus musculus [16] = test: Toxicity in ovariectomized ICR mouse assessed as liver weight at 110.3 nmol/kg, po treated for 4 weeks measured after 1 day of last treatment; assay type: organism-based; settings: in vivo, 24 h; procedure, shortened: as §3
Mus musculus [17] = test: Toxicity in ovariectomized ICR mouse assessed as effect on tail bleeding time at 110.3 nmol/kg, po treated for 4 weeks measured after 30 mins of last treatment; assay type: organism-based; settings: in vivo, 0.5 h
Procedure, shortened: (§4)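 OVX mice received 110.3 nmol/kg orally in 0.5% carboxymethylcellulose daily for 4 weeks. At 30 and 90 min after the last dose, a 2 mm tail cut was made with the mouse in a tube holder; blood was blotted every 30 s until bleeding stopped, and the time was recorded as bleeding time.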

Mus musculus [18] = test: Toxicity in ovariectomized ICR mouse assessed as effect on tail bleeding time at 110.3 nmol/kg, po treated for 4 weeks measured after 90 mins of last treatment; assay type: organism-based; settings: in vivo, 1.5 h; procedure, shortened: as §4
Mus musculus [19] = test: Toxicity in ovariectomized ICR mouse assessed as effect on uterine weight at 110.3 nmol/kg, po treated for 4 weeks measured after 1 day of last treatment; assay type: organism-based; settings: in vivo, 24 h; procedure, shortened: as §3
Mus musculus [20] = test: Antiosteoporosis activity in osteoporotic female mouse at 0.11 umol/kg, po; assay type: functional, organism-based
Procedure, shortened: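 Dose-finding pre-treatment: series of oral doses given to osteoporotic female mice; ex vivo anti-osteoporosis activity assessed to assign a general dose for all later experiments.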

Mus musculus [21] = test: Toxicity in osteoporotic female mouse at 0.11 umol/kg, po; assay type: organism-based; settings: in vivo
[22] = Stability in presence of pepsin at 37 degC after 90 mins; assay type: ADME; settings: isolated protein, 1.5 h

IC50 (Mus musculus [1]): 0.31 µmol/kg
IC50 (Mus musculus [2]): 0.26 µmol/kg
Stability [4]: Stable
Compound: H-RGDFRGDF-OH
Activity (Mus musculus [3]): inactive

Compound: C[C@]12CC[C@@H]3c4ccc(O)cc4CC[C@H]3[C@@H]1CC[C@@H]2OC(=O)CCC(=O)N[C@@H](CCCNC(=N)N)C(=O)NCC(=O)N[C@@H](CC(=O)O)C(=O)N[C@@H](Cc1ccccc1)C(=O)N[C@@H](CCCNC(=N)N)C(=O)NCC(=O)N[C@@H](CC(=O)O)C(=O)N[C@@H](Cc1ccccc1)C(=O)O ({Succinyl(O17-estradiol)}-RGDFRGDF-OH)
Activity (Mus musculus [5]): 3.01 mM
Activity (Mus musculus [6]): 3.01 mM
Activity (Mus musculus [7]): 56.6 mg
Activity (Mus musculus [8]): 36.87 mg
Activity (Mus musculus [9]): 1.64 cm
Activity (Mus musculus [10]): 64.36%
Activity (Mus musculus [11]): 21.56%
Activity (Mus musculus [12]): 0.625%
Activity (Mus musculus [13]): 0.135 g
Activity (Mus musculus [14]): 0.109 g
Activity (Mus musculus [15]): 0.16 g
Activity (Mus musculus [16]): 1.266 g
Time (Mus musculus [17]): 584 s
Time (Mus musculus [18]): 571 s
Activity (Mus musculus [19]): 0.06 g
Activity (Mus musculus [20]): Active
Activity (Mus musculus [21]): Non-toxic

Stability [22]: Unstable
Compound: N=C(N)NCCC[C@H](N)C(=O)NCC(=O)N[C@@H](CC(=O)O)C(=O)N[C@@H](Cc1ccccc1)C(=O)O (H-RGDF-OH)
